Measurements as given in ChEMBL document CHEMBL1135911, “Synthesis, biological evaluation, and binding mode of novel 1-[2-(diarylmethoxy)ethyl]-2-methyl-5-nitroimidazoles targeted at the HIV-1 reverse transcriptase” (J Med Chem, 2002).

How the values were obtained:
MT4 [1] = assay: (§1) Selectivity Index (CC50:EC50 Ratio); type: functional
MT4 [2] = assay: Dose required to reduce the viability of mock-infected cells by 50%; type: functional; conditions: Homo sapiens
Method in brief: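 Mock-infected MT-4 cells were run in parallel with the antiviral assay: 1 × 10^4 cells/well, serial compound dilutions, 4 days at 37 °C. Viability was read by MTT. CC50 is the dose that reduces viability by 50%; mean of at least two experiments.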

[3] = system: Human immunodeficiency virus 1; assay: Dose required to achieve 50% protection of MT-4 cells from HIV-1 induced cytopathogenicity; type: functional, organism-based; conditions: Human immunodeficiency virus 1, MT4
Method in brief: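 MT-4 cells (1 × 10^4/well) in RPMI 1640 with 10% FCS were infected with 100 CCID50 of HIV-1 IIIB, with or without serial dilutions of compound (DMSO stock diluted in medium). After 4 days at 37 °C, viable cells were counted by MTT. EC50 is the dose giving 50% protection from virus-induced cytopathicity; mean of at least two experiments.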

[4] = biological target: Human immunodeficiency virus type 1 reverse transcriptase (Human immunodeficiency virus 1, UniProt Q72547); assay: Dose required to inhibit the HIV-1 Reverse transcriptase activity by 50%
Method in brief: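 Highly purified recombinant wild-type HIV-1 RT, RNA-dependent polymerase activity. Buffer: 50 mM Tris-HCl pH 7.8, 80 mM KCl, 6 mM MgCl2, 1 mM DTT, 0.1 mg/mL BSA. Template/primer: poly(rC)/oligo(dG)12-18 at 0.5 OD260 unit/mL. Substrate: [3H]dGTP (1 Ci/mmol). Incubated 30 min at 37 °C; acid-insoluble radioactivity read on glass fibre filters.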

[5] = as §1
Method in brief: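 Ratio of CC50 (MTT viability of mock-infected MT-4 cells) to EC50 (MTT protection of MT-4 cells from HIV-1 IIIB cytopathicity, 100 CCID50, 4 days at 37 °C).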

[6] = biological target: Human immunodeficiency virus 1; assay: Anti-HIV-1 activity in MT-4 cells

SMILES | EC50 [3] [µM] | EC50 [6] [µM] | Selectivity index (MT4 [1]) | CC50 (MT4 [2]) [µM] | IC50 [4] [µM] | Selectivity index [5]
Cc1ncc([N+](=O)[O-])n1CCOC(c1ccccc1)c1cc(Cl)cc(Cl)c1 (configuration not stated) | 45 | – | >4 | > 200 | – | –
Cc1ncc([N+](=O)[O-])n1CCOC(c1ccccc1)c1cccc([N+](=O)[O-])c1 (configuration not stated) | 0.6 | – | – | 92.5 | 0.3 | 154
Cc1ncc([N+](=O)[O-])n1CCOC(c1ccccc1)c1cc(F)cc(F)c1 (configuration not stated) | 1 | – | >200 | > 200 | – | –
Cc1cccc(C(OCCn2c([N+](=O)[O-])cnc2C)c2ccccc2)c1 (configuration not stated) | 0.1 | – | >2000 | > 200 | 0.3 | –
Cc1ncc([N+](=O)[O-])n1CCOC(c1ccccc1)c1cccc(Cl)c1 (configuration not stated) | 0.2 | – | >1000 | > 200 | 0.5 | –
Cc1ncc([N+](=O)[O-])n1CCOC(c1ccccc1)c1cccc(F)c1 (configuration not stated) | 0.1 | – | >2000 | > 200 | 0.5 | –
CC(C)Nc1cccnc1N1CCN(C(=O)c2cc3cc(NS(C)(=O)=O)ccc3[nH]2)CC1 [DELAVIRDINE] | 0.01 | – | – | > 30 | – | –
Cc1ncc([N+](=O)[O-])n1CCOC(c1ccccc1)c1cccc(-n2cccc2)c1 (configuration not stated) | 14 | – | >14 | > 200 | – | –
Cc1ncc([N+](=O)[O-])n1CCOC(c1ccccc1)c1ccccc1Cl (configuration not stated) | 0.6 | – | 85 | 52 | 0.6 | –
Cc1ccccc1C(OCCn1c([N+](=O)[O-])cnc1C)c1ccccc1 (configuration not stated) | 0.2 | – | 380 | 76 | 0.2 | –
Cc1ncc([N+](=O)[O-])n1CCOC(c1ccccc1)c1ccc(-c2ccccc2)cc1 (configuration not stated) | – | 17 | – | – | – | –
Cc1ncc([N+](=O)[O-])n1CCCOC(c1ccccc1)c1ccccc1 | 35 | – | 3 | 96.5 | – | –
Cc1ncc([N+](=O)[O-])n1CCOC(c1ccccc1)c1ccccc1F (configuration not stated) | 0.2 | – | 315 | 63 | 0.4 | –
Cc1cc(C)cc(C(OCCn2c([N+](=O)[O-])cnc2C)c2ccccc2)c1 (configuration not stated) | 0.4 | – | >500 | 200 | – | –

Further lines, with some results ahead:

EC50 [3] [µM] | EC50 [6] [µM] | SMILES | Selectivity index (MT4 [1]) | CC50 (MT4 [2]) [µM] | IC50 [4] [µM] | Selectivity index [5]
97 | – | Cc1ncc([N+](=O)[O-])n1CCOC(c1ccccc1)c1ccc(Cl)c(Cl)c1 (configuration not stated) | >2 | 200 | – | –
> 200 | – | CC(=O)Nc1ccc(C(OCCn2c([N+](=O)[O-])cnc2C)c2ccccc2)cc1 (configuration not stated) | – | > 200 | – | –
– | 1.41 | Cc1ccc(C(OCCn2c([N+](=O)[O-])cnc2C)c2ccccc2)cc1 (configuration not stated) | – | – | – | –
86 | – | COc1ccc(C(OCCn2c([N+](=O)[O-])cnc2C)c2ccccc2)cc1 (configuration not stated) | >2 | > 200 | – | –
– | 12 | Cc1ncc([N+](=O)[O-])n1CCOC(c1ccccc1)c1ccc(Cl)cc1 (configuration not stated) | – | – | – | –
0.2 | – | Cc1ncc([N+](=O)[O-])n1CCOC(c1ccccc1)c1ccccc1 | >1000 | > 200 | – | –
– | 3.98 | Cc1ncc([N+](=O)[O-])n1CCOC(c1ccccc1)c1ccc(C(C)(C)C)cc1 (configuration not stated) | – | – | – | –
106 | – | Cc1ncc([N+](=O)[O-])n1CCOC(c1ccccc1)c1ccc2ccccc2c1 (configuration not stated) | >1.8 | > 200 | – | –
5 | – | Cc1ncc([N+](=O)[O-])n1CCOC(c1ccccc1)c1ccc([N+](=O)[O-])cc1 (configuration not stated) | – | 111 | – | 22
– | 0.891 | Cc1ncc([N+](=O)[O-])n1CCOC(c1ccccc1)c1ccc(F)cc1 (configuration not stated) | – | – | – | –
